Test results taken from ChEMBL document CHEMBL3112420, “Discovery of 8-cyclopentyl-2-[4-(4-methyl-piperazin-1-yl)-phenylamino]-7-oxo-7,8-dihydro-pyrido[2,3-d]pyrimidine-6-carbonitrile (7x) as a potent inhibitor of cyclin-dependent kinase 4 (CDK4) and AMPK-related kinase 5 (ARK5)” (J Med Chem, 2014).
Activity calls are given as the source filed them. No cut-off for these calls is given here.

Tests used:
[1] = biological target: Fibroblast growth factor receptor 1 (Homo sapiens, UniProt P11362); assay: Inhibition of FGFR1 (unknown origin)
[2] = Cytotoxicity against human DLD1 cells after 96 hrs by Cell-Titer Blue assay; type: functional; details: DLD-1, 96 h
[3] = test system: MCF7; assay: Cell cycle arrest in human MCF7 cells assessed as accumulation at G1 phase at 0.5 to 1 uM after 24 hrs by propidium iodide staining-based flow cytometric analysis; type: functional
Method in brief: (§1)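 Cells plated at 1.0 × 10^6 per dish, then treated 24 h later with increasing concentrations for 24 h. Floating and adherent cells were pooled, PBS-washed and fixed in ice-cold 70% ethanol for at least 24 h. They were then stained with propidium iodide plus RNase A for 30 min at 37 °C. Percentage of cells in each phase was read by flow cytometry.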

[4] = test system: NCI-H417; assay: Cytotoxicity against human NCI-N417 cells after 96 hrs by Cell-Titer Blue assay; type: functional; details: NCI-H417, 96 h
[5] = test system: MCF7; assay: Cell cycle arrest in human MCF7 cells assessed as accumulation at sub-G1 phase at 0.5 to 1 uM after 48 hrs by propidium iodide staining-based flow cytometric analysis; type: functional
[6] = test system: SK-OV-3; assay: Cytotoxicity against human SKOV3 cells after 96 hrs by Cell-Titer Blue assay; type: functional; details: SK-OV-3, 96 h
[7] = test system: Mus musculus; assay: Toxicity in NCR nude mouse xenografted with human MDA-MB-231 cells assessed as weight loss at 50 mg/kg, ip […] administered on alternative days measured every 2 days up to 21 days; type: organism-based; design: dose 50 mg/kg, route intraperitoneal; details: in vivo
Method in brief: (§2)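 MDA-MB-231 cells orthotopically implanted into mammary fat pads of 6–8 week old female nude mice (n=11 per group). Dosing began when average tumour volume reached 100 mm3. Lactate salt in PBS or vehicle was given intraperitoneally every other day (Q2D). Tumour volumes and body weights were recorded every 2 days over 21 days; mean ± SEM.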

[8] = Cytotoxicity against human SNU398 cells after 96 hrs by Cell-Titer Blue assay; type: functional; details: SNU-398, 96 h
[9] = test system: MDA-MB-231; assay: Cell cycle arrest in human MDA-MB-231 cells assessed as accumulation at G1 phase at 0.5 to 1 uM after 24 hrs by propidium iodide staining-based flow cytometric analysis; type: functional; method in brief: as §1
[10] = test system: MDA-MB-231; assay: Antitumor activity against ip dosed human MDA-MB-231 cells xenografted in NCR nude mouse assessed as inhibition of tumor growth administered as […] on alternative days measured every 2 days up to 21 days; type: functional, organism-based; method in brief: as §2
[11] = Cytotoxicity against human SKBR3 cells after 96 hrs by Cell-Titer Blue assay; type: functional; details: SK-BR-3, 96 h
[12] = test system: MDA-MB-231; assay: Cell cycle arrest in human MDA-MB-231 cells assessed as accumulation at sub-G1 phase at 0.5 to 1 uM after 48 hrs by propidium iodide staining-based flow cytometric analysis; type: functional
[13] = test system: SW480; assay: Cytotoxicity against human SW480 cells after 96 hrs by Cell-Titer Blue assay; type: functional; details: SW480, 96 h
[14] = test system: COLO 205; assay: Cytotoxicity against human COLO205 cells after 96 hrs by Cell-Titer Blue assay; type: functional; details: COLO 205, 96 h
[15] = test system: Mus musculus; assay: Toxicity in CD-1 mouse xenografted with human MDA-MB-231 cells assessed as weight loss at 100 to 200 mg/kg, ip measured for 7 days; type: organism-based; design: dose 100-200 mg/kg, route intraperitoneal; details: in vivo, 168 h
[16] = test system: K562; assay: Cytotoxicity against human K562 cells after 96 hrs by Cell-Titer Blue assay; type: functional, cell-based; details: K562, 96 h
[17] = test system: A549; assay: Cytotoxicity against human A549 cells after 96 hrs by Cell-Titer Blue assay; type: functional; details: A549, 96 h
[18] = Cytotoxicity against human HCC1428 cells after 96 hrs by Cell-Titer Blue assay; type: functional; details: HCC1428, 96 h
[19] = biological target: Receptor-type tyrosine-protein kinase FLT3 (Homo sapiens, UniProt P36888); assay: Inhibition of FLT3 (unknown origin)
[20] = Cytotoxicity against human GRANTA-519 cells after 96 hrs by Cell-Titer Blue assay; type: functional; details: Granta-519, 96 h
[21] = test system: HCT-15; assay: Cytotoxicity against human HCT15 cells after 96 hrs by Cell-Titer Blue assay; type: functional; details: HCT-15, 96 h
[22] = biological target: Tyrosine-protein kinase ABL1 (Homo sapiens, UniProt P00519); assay: Inhibition of ABL (unknown origin)
[23] = test system: MDA-MB-231; assay: Inhibition of PI3K in human MDA-MB-231 cells assessed as inhibition of Akt phosphorylation at Ser473 at 0.1 to 10 uM after 24 hrs by Western blotting analysis; type: cell-based
Method in brief: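 Total lysates (100 μg) were run on 10% SDS-PAGE and immunoblotted for Ser473-phosphorylated and total AKT, with GAPDH as loading control. Detection used infrared-dye secondary antibodies.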

[24] = Cytotoxicity against human HFL cells after 96 hrs by Cell-Titer Blue assay; type: cell-based
[25] = test system: HeLa; assay: Cytotoxicity against human HeLa cells after 96 hrs by Cell-Titer Blue assay; type: functional
[26] = test system: MDA-MB-231; assay: Antitumor activity against human MDA-MB-231 cells xenografted in NCR nude mouse assessed as decrease in tumor weight at 50 mg/kg, ip […] administered on alternative days measured every 2 days up to 21 days; type: functional, organism-based; design: dose 50 mg/kg; method in brief: as §2
[27] = Cytotoxicity against human BT20 cells after 96 hrs by Cell-Titer Blue assay; type: functional; details: BT-20, 96 h
[28] = biological target: Macrophage colony-stimulating factor 1 receptor (Homo sapiens, UniProt P07333); assay: Inhibition of FMS (unknown origin)
[29] = test system: MDA-MB-231; assay: Induction of apoptosis in human MDA-MB-231 cells assessed as PARP cleavage at 1 to 10 uM after 24 hrs by Western blotting analysis; type: functional, cell-based
[30] = biological target: CDK6/cyclin D1 (Homo sapiens, UniProt Q00534); assay: Inhibition of CDK6/cyclinD1 (unknown origin); type: protein-complex assay
[31] = Cytotoxicity against human SNU5 cells after 96 hrs by Cell-Titer Blue assay; type: functional; details: SNU-5, 96 h
[32] = Cytotoxicity against human Capan1 cells after 96 hrs by Cell-Titer Blue assay; type: functional; details: CAPAN-1, 96 h
[33] = Cytotoxicity against human Z138C cells after 96 hrs by Cell-Titer Blue assay; type: functional
[34] = test system: MDA-MB-231; assay: Induction of apoptosis in human MDA-MB-231 cells assessed as PARP cleavage after 24 hrs by Western blotting analysis; type: functional, cell-based
[35] = test system: MCF7; assay: Induction of apoptosis in human MCF7 cells assessed as PARP cleavage after 24 hrs by Western blotting analysis; type: functional, cell-based
[36] = Cytotoxicity against human SNU475 cells after 96 hrs by Cell-Titer Blue assay; type: functional; details: SNU-475, 96 h
[37] = test system: MCF7; assay: Induction of apoptosis in human MCF7 cells assessed as PARP cleavage at 1 to 10 uM after 24 hrs by Western blotting analysis; type: functional, cell-based
[38] = biological target: Cyclin-dependent kinase 4/cyclin D1 (Homo sapiens) (UniProt P11802+P24385); assay: Inhibition of recombinant CDK4/cyclinD1 in human MDA-MB-231 cells assessed as inhibition of retinoblastoma phosphorylation at Ser780 at 0.5 to 5 uM after 24 hrs by Western blotting analysis; type: cell-based
Method in brief: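 Breast carcinoma cells were given increasing concentrations for 24 h. Total lysates (100 μg, 10% SDS-PAGE) were immunoblotted with antibodies against Ser780-phosphorylated and non-phosphorylated RB. Bands were read on an infrared scanning system.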

Chain of Fibroblast growth factor receptor 1 (P11362 whole entry): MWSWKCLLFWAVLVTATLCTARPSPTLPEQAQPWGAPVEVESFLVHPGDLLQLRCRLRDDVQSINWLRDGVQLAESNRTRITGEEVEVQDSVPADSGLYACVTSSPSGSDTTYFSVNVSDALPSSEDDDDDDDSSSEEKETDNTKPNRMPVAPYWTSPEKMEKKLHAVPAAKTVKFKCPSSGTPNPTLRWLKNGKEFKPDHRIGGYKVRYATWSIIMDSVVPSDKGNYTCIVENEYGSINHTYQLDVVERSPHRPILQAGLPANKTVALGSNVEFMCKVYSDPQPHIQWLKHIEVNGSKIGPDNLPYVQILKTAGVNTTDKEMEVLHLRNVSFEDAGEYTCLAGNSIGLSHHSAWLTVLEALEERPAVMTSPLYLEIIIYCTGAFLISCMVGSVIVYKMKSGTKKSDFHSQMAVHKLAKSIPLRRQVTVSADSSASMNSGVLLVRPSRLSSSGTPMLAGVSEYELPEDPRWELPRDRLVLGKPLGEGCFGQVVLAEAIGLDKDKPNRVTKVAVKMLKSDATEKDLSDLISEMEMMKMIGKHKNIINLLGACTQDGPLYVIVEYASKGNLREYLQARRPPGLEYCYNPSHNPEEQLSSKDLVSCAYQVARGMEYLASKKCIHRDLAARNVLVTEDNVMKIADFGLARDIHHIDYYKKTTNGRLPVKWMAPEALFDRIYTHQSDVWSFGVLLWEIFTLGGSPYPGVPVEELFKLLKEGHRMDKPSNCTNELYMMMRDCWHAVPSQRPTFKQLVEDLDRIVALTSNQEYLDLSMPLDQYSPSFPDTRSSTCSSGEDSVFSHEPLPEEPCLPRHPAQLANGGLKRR
Chain of CDK6/cyclin D1 (P24385 whole entry): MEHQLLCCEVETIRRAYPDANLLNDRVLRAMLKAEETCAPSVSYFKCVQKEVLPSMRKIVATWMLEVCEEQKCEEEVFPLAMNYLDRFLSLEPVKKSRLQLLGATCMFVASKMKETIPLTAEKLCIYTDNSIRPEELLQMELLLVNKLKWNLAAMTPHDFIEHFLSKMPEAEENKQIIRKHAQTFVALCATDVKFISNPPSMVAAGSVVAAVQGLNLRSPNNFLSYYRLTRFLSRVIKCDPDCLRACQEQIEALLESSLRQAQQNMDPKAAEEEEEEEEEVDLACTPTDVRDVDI
Chain of CDK6/cyclin D1 (Q00534 whole entry): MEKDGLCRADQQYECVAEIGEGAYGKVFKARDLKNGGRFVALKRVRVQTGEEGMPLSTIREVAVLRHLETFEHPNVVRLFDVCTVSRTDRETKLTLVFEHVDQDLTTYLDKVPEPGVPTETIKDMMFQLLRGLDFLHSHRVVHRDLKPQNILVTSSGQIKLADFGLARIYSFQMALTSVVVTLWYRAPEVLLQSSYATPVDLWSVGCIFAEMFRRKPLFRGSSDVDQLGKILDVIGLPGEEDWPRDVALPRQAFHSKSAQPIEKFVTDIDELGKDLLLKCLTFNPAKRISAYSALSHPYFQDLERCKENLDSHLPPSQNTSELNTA
Chain of Macrophage colony-stimulating factor 1 receptor (P07333 whole entry): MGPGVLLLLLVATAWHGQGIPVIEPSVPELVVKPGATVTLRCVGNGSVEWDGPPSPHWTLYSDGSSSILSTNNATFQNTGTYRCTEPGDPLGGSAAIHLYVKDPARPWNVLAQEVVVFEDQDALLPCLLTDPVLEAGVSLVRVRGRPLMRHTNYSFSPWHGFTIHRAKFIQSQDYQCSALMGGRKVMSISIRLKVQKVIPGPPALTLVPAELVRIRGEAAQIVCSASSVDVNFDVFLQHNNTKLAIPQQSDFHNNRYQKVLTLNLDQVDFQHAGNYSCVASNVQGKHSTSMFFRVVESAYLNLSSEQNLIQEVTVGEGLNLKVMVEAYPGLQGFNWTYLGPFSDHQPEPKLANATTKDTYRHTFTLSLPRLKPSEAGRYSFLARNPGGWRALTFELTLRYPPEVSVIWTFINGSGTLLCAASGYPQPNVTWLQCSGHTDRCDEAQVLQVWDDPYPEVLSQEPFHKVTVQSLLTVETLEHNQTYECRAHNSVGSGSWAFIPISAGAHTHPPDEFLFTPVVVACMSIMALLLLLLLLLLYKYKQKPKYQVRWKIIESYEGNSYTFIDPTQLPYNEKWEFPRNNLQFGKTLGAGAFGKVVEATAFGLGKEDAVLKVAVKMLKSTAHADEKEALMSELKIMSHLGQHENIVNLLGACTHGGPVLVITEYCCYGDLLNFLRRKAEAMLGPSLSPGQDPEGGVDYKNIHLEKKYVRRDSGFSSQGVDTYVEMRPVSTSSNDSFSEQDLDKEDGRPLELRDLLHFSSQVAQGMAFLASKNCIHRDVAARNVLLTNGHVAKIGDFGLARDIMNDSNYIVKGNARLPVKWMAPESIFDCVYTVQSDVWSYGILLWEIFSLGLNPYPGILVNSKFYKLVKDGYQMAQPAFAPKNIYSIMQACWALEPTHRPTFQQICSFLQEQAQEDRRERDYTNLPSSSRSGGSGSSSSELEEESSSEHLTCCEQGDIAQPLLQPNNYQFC
Chain of Receptor-type tyrosine-protein kinase FLT3 (P36888 whole entry): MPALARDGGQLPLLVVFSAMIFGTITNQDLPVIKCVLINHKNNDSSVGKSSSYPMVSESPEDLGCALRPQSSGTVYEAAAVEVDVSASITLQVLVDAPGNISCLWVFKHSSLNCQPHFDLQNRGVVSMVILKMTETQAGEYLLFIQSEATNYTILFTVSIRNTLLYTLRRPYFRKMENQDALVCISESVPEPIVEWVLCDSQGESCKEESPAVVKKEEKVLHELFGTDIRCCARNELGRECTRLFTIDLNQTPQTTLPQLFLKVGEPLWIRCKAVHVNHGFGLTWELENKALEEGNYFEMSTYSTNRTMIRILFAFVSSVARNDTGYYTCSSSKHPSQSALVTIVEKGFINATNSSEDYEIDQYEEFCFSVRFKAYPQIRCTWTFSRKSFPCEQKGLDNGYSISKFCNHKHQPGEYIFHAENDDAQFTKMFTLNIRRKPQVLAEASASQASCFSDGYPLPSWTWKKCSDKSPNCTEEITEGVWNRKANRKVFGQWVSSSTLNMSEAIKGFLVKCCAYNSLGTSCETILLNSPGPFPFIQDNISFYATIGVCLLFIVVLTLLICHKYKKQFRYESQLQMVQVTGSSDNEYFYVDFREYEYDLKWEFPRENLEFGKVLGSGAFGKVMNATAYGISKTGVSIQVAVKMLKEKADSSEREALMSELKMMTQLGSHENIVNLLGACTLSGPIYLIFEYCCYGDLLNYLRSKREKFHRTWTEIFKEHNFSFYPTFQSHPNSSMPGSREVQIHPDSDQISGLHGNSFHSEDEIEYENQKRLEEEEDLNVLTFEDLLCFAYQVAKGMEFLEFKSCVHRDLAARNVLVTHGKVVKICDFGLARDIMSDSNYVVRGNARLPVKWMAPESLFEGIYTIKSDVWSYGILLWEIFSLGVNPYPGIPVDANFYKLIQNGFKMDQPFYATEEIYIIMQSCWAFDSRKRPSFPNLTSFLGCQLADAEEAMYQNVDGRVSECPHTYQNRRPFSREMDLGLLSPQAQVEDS
Chain of Tyrosine-protein kinase ABL1 (P00519 whole entry): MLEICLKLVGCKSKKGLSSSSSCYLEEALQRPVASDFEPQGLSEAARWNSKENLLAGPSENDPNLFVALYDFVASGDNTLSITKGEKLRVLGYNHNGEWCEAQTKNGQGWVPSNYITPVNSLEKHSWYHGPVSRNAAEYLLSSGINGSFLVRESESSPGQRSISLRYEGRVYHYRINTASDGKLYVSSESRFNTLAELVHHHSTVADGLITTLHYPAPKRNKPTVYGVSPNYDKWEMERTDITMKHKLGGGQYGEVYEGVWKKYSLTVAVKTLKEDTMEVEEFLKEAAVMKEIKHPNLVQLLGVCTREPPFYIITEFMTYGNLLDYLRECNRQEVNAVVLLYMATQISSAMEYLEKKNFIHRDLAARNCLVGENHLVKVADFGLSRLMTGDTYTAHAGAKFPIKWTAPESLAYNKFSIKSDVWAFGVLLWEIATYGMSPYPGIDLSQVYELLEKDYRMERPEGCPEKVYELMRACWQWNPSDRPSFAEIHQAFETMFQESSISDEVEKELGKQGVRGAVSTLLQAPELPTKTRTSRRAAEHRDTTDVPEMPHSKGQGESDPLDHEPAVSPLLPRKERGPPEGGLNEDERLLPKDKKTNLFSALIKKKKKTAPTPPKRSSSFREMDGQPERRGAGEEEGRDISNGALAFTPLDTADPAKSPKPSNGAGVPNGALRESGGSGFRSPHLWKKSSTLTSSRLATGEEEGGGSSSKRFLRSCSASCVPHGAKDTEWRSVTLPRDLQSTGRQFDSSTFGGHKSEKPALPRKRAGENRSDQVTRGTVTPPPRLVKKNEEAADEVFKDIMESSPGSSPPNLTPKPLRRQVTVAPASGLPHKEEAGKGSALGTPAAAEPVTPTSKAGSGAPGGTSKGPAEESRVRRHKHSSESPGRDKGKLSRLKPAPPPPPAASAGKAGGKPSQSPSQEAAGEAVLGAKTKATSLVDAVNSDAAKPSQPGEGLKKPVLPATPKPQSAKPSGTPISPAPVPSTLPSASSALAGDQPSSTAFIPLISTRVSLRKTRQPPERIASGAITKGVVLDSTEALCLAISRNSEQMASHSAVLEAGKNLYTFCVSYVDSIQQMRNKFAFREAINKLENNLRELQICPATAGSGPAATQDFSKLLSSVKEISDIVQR

Compound: CN1CCN(c2ccc(Nc3ncc4cc(C#N)c(=O)n(C5CCCC5)c4n3)cc2)CC1 [NARAZACICLIB]
- IC50 [1]: 26 nM
- GI50 [2]: 100 nM
- Activity [3]: Active
- GI50 [4]: 250 nM
- Activity [5]: Active
- GI50 [6]: 750 nM
- Activity [7]: Non-toxic
- GI50 [8]: 200 nM
- Activity [9]: Active
- inhibition [10]: Dose-dependent effect
- GI50 [11]: 150 nM
- Activity [12]: Active
- GI50 [13]: 90 nM
- GI50 [14]: 100 nM
- Activity [15]: Non-toxic
- GI50 [16]: 100 nM
- IC50 [16]: 50 nM
- GI50 [17]: 200 nM
- GI50 [18]: 300 nM
- IC50 [19]: 12.2 nM
- GI50 [20]: 25 nM
- GI50 [21]: 300 nM
- IC50 [22]: 53.3 nM
- inhibition [23]: Active
- GI50 at 96 h [24]: 5000 nM
- GI50 [25]: 750 nM
- Activity [26]: Active
- GI50 [27]: 100 nM
- IC50 [28]: 10 nM
- Activity [29]: Active
- IC50 [30]: 9.82 nM
- GI50 [31]: 100 nM
- GI50 [32]: 500 nM
- GI50 [33]: 25 nM
- Activity [34]: Dose-dependent effect
- Activity [35]: Dose-dependent effect
- GI50 [36]: 300 nM
- Activity [37]: Active
- inhibition [38]: Active
